Source: PubChem BioAssay
BB579 growth dn – chemicals that inhibit yeast BB579 growth in restrictive medium (lifespan-shortening candidates). S. cerevisiae BB579 growth, OD615, 48 h. inhibition, % at 10 µM. 140,000 tested, 0.51% active;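 active means inhibition above a set limit, 3 SD over the mean compound inhibition, cut at about 44% in these data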
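System: Saccharomyces cerevisiae DeaD strain BB579, replicative lifespan model yeast. Buffer or medium: restrictive glucose-based CSMM-D medium. Doses: one dose, 10 µM compound with 0.25% DMSO. Timing: 4 h preincubation and 48 h exposure at 30 °C. Detection: turbidity as optical density at 615 nm. Benchmarks: amphotericin B 10 µg/mL, positive.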
sdo1 growth – compounds rescuing growth of sdo1-depleted yeast, bone marrow failure model; 140,000 tested, 0.21% active; AID 817; z-score at 10 µM; S. cerevisiae sdo1-depleted JHY4D growth rescue, OD600 30 h; active compounds read high; pdr5 snq2 efflux-pump mutant strain;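 active means z-score above 3 at both the 24 hr and the 30 hr optical density reads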;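 further: z-score against mean and SD of all compound wells on the same plate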
MRP-1 activ – activators of MRP-1; H69AR cells + doxorubicin, viability rescue, CellTiter-Glo; viability increase, % at 10 µM; 140,000 tested, 0.61% active;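 active means viability gain under doxorubicin at or above a set limit, the compound median plus 3 SD, cut at about 4.7% in these data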;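 further: MRP-1 overexpressing cells given doxorubicin 25 µM after compound pretreatment; 18-22 h compound pretreatment then 72 h with doxorubicin before readout; 0% = doxorubicin-only wells and 100% = vehicle-treated cells without doxorubicin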
Yeast life ext – extends the lifespan of yeast; S. cerevisiae growth with nicotinamide, OD615; deaD strain in restrictive glucose medium; inhibition of the nicotinamide effect, % at 10 µM; 130,000 tested, 0.68% active; AID 775;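 active means inhibition above a set limit, placed 3 SD over the median of all compounds, cut at about 26% in these data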;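 further: 0% = nicotinamide-treated wells and 100% = cells grown without nicotinamide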
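Test system – modified budding yeast, DeaD strain · Compound – single dose 10 µM compound, 0.25% DMSO · Times – culture preincubation 4 h, compound exposure 48 h, both 30 °C · Detection – optical density (absorbance) at 615 nm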
Phagocytosis inh – inhibitors of macrophage phagocytosis; inhibition, % at 5 µM; 110,000 tested, 0.07% active; J774A.1 macrophage IgG-bead phagocytosis, imaging; AID 1029;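 active means inhibition above the mean of the plate negative controls plus 5 SD, cut at about 13% in these data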;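 further: phagocytic index as fraction of beads internalized from green versus red external bead signal; plate controls were DMSO negative control for no effect and cytochalasin-D positive control for full effect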
MRP reversal – reverses drug resistance mediated by MRP. H69AR cells + 2 uM doxorubicin, CellTiter-Glo, 72 h. differential viability (reversal), % at 10 µM. 85,000 tested, 0.04% active;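 active means viability drop by adding the cancer drug above about 55%, with treated viability meeting a 40% cutoff, limit read from the data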;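 further: viability without doxorubicin minus viability with 2 µM doxorubicin for each compound; larger differential means the compound sensitizes cells more to doxorubicin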
* hit, by the source's call; nt = no result given. Most compounds without a hit are left out; they make up all but 2.1% or so of the library.

SMILES	BB579 growth dn	sdo1 growth	MRP-1 activ	Yeast life ext	Phagocytosis inh	MRP reversal
C/C(=N\NC(=O)c1ccco1)c1ccc(NC(=O)c2cccs2)cc1	-16	2	-2	-7	-5	nt
COc1ccc(NC(=O)CCCC2CCCCC2)cc1S(=O)(=O)N1CCCCC1	-56	0.03	5.7*	10	nt	nt
Cc1cc(/C=C(\C#N)C(=O)NCc2ccco2)c(C)[nH]1	5	0.14	-4	nt	nt	10
Cc1nc2c(c(-c3ccccc3)c1C#N)C(=O)c1ccccc1-2	-36	-1.1	-2	-17	nt	0
COc1ccc(Cl)cc1C(=O)Nc1ccc2c(c1)OCO2	-40	-0.79	15*	-15	-1	-6
CN1CCN(C2=Cc3cc(Cl)ccc3Sc3cc(F)ccc32)CC1	98*	-2.1	-8	nt	nt	-7
Cc1cc(Cl)ccc1N=c1ssnc1Cl	63*	-2.6	-3	-13	-1	1
Cc1ccc2c(c1)c1c3n2CCN(C(=O)C2CC2)C3CCC1 (configuration not stated)	-24	-1.3	-4	-7	nt	9
O=C(N/N=C1\CCc2ccccc21)c1ccccc1O	-15	-0.74	0	-5	-9	nt
CCOc1cc(C2Nc3ccccc3C(=O)N2c2ccccc2)c(Br)cc1OCC(=O)O (configuration not stated)	-26	1.1	1	-5	-5	nt
Oc1ccc(-c2csc(-c3ccccc3)n2)cc1O	83*	-2.5	-2	-20	6	-23
CS(=O)(=O)c1ccc(Cl)c(NC(=O)c2cccc(Br)c2)c1	-14	0.12	-2	1	-7	nt
CC1C/C(=C\c2cccnc2)C(=O)/C(=C/c2cccnc2)C1 (configuration not stated)	-4	-1.9	-4	70*	-9	nt
CCC1CCCCN1C(=O)CSc1nc2c([nH]c3ccccc32)c(=O)n1C (configuration not stated)	-45	-1.7	-4	nt	nt	-7
Cc1cc(NC(=O)c2cccc(F)c2)ncc1NC(=O)c1ccco1	-9	1.2	0	31*	-1	3
CCOC(=O)c1sc(NC(=O)CN(CC)CC)c(C(=O)OCC)c1C	-3	-0.14	-3	28*	-2	7
CCOC(=O)N1CCC(Nc2c(OCC)c(=O)c2=O)CC1	-29	0.91	0	-5	0	6
O=C(Cc1ccccc1)Nn1c(-c2ccccc2)nc2ccccc2c1=O	-1	-0.02	0	6	nt	nt
CCOc1ccc2nc(-c3ccc(OC)c(OC)c3)cc(C(=O)O)c2c1	-12	3	-1	51*	0	12
COc1ccc(-c2cc(=O)c3c(OC)c(OC)c(OC)c(OC)c3o2)cc1OC	-51	-0.07	-3	-5	nt	nt
COC(=O)c1cc(OC)c(OC)cc1NC(=S)N1CCCCC1	1	-0.53	-3	-16	-4	12
CCOC(=O)C1=C(N)OC2=C(C(=O)CCC2)C1c1sccc1C (configuration not stated)	-8	0.96	-3	47*	-3	nt
CSc1nsc(SCC(=O)Nc2c(C)n(C)n(-c3ccccc3)c2=O)n1	-26	0.82	2	-14	-1	-7
COc1ccc2[nH]c3c(Cl)ncnc3c2c1	56*	0.97	0	-8	-6	nt
O=C1c2ccc3c4c(ccc(c24)C(=O)N1NC(=O)C(F)(F)F)CC3	54*	0.17	0	-5	nt	nt
CCC(=O)NC(c1ccc(C)cc1)c1cc([N+](=O)[O-])c2cccnc2c1O (configuration not stated)	85*	-0.69	-3	-4	-4	nt
Cc1nn(Cc2c(F)c(F)c(F)c(F)c2F)c(C)c1NC(=O)c1ccc(COc2ccc(F)cc2)o1	-38	-1.2	6.7*	-20	nt	nt
COC(=O)c1cc(=O)n(-c2ccc(F)cc2)c(=Nc2ccc(F)cc2)s1	-32	-2	-5	29*	nt	nt
Cc1cc(NC(=O)CCN2C(=O)c3ccccc3C2=O)no1	-10	0.38	-1	-10	1	-5
